What was measured:
[1] = Pharmacokinetics: plasma R-150033 by LC-MS/MS after oral efatutazone; assay type: in vivo, human
Procedure, shortened: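 Adults with advanced solid malignancies took oral doses twice daily in 21-day cycles, in cohorts of 3 to 6 at 0.10–1.15 mg. Plasma was sampled at baseline and 0.5, 1, 2, 3, 4, 6 and 8–10 h after the first dose on day 1 of cycles 1 and 2. Active metabolite R-150033 was measured by validated LC-MS/MS. AUC, Cmax and Tmax were derived; accumulation was AUC0-tau/AUC0–12, and steady state was judged from trough levels.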

adiponectin = test: Plasma adiponectin; assay type: in vivo, human
Procedure, shortened: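 Blood was drawn at baseline (before cycle 1) and every 3 weeks thereafter from patients with advanced solid malignancies given oral drug twice daily at 0.10–1.15 mg in 21-day cycles. Plasma adiponectin was quantified by solid-phase quantitative sandwich enzyme immunoassay. A population pharmacokinetic/adiponectin model using data from every patient defined the dose–response relation and predicted the increase relative to pretreatment.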

[2] = system: metastatic or advanced solid malignancy; test: Tumor response; assay type: in vivo, human
cancer cell growth = settings: inhibition of cancer cell growth; cited from earlier work
[3] = system: human pancreatic and anaplastic thyroid tumor-cell cultures; settings: cited from earlier work
[4] = system: human colorectal tumor xeno-grafts; settings: human colorectal tumor xeno-grafts in nude rodents; cited from earlier work
[5] = in vivo; cited from earlier work
[6] = Patient 0020, Myxoid liposarcoma, 0.75 mg

SMILES: Cc1cc(Oc2ccc3nc(COc4ccc(CC5SC(=O)NC5=O)cc4)n(C)c3c2)cc(C)c1N (stereo not shown) [Efatutazone]
- Dose proportionality of exposure (AUC and Cmax) ([1]; 0.10 to 1.15 mg twice daily, single and multiple doses): approximately dose proportional
- Time to steady-state levels ([1]; based on trough plasma concentrations, twice daily): by week 1 of cycle 2
- Change in adiponectin levels (adiponectin; after 4 weeks of treatment at all dose levels): increased
- Predicted increase in adiponectin expression levels relative to pretreatment (adiponectin; at optimal dose, population-based pharmacokinetic/adiponectin modeling): > 90%
- No. of patients with stable disease or partial response ([2]; 0.10 mg cohort (n = 6)): 3
- Treatment duration in patients with SD/PR, Maximum ([2]; 0.10 mg cohort (n = 6)): 294 days
- Treatment duration in patients with SD/PR, Median ([2]; 0.10 mg cohort (n = 6)): 67.0 days
- Treatment duration in patients with SD/PR, Minimum ([2]; 0.10 mg cohort (n = 6)): 66 days
- No. of patients with stable disease or partial response ([2]; 0.15 mg cohort (n = 3)): 2
- Treatment duration in patients with SD/PR, Maximum ([2]; 0.15 mg cohort (n = 3)): 178 days
- Treatment duration in patients with SD/PR, Median ([2]; 0.15 mg cohort (n = 3)): 176.0 days
- Treatment duration in patients with SD/PR, Minimum ([2]; 0.15 mg cohort (n = 3)): 173 days
- No. of patients with stable disease or partial response ([2]; 0.25 mg cohort (n = 4)): 0
- No. of patients with stable disease or partial response ([2]; 0.35 mg cohort (n = 3)): 1
- Treatment duration in patients with SD/PR, Maximum ([2]; 0.35 mg cohort (n = 3)): 84 days
- Treatment duration in patients with SD/PR, Median ([2]; 0.35 mg cohort (n = 3)): 84.0 days
- Treatment duration in patients with SD/PR, Minimum ([2]; 0.35 mg cohort (n = 3)): 84 days
- No. of patients with stable disease or partial response ([2]; 0.50 mg cohort (n = 6)): 3
- Treatment duration in patients with SD/PR, Maximum ([2]; 0.50 mg cohort (n = 6)): 336 days
- Treatment duration in patients with SD/PR, Median ([2]; 0.50 mg cohort (n = 6)): 126.0 days
- Treatment duration in patients with SD/PR, Minimum ([2]; 0.50 mg cohort (n = 6)): 74 days
- No. of patients with stable disease or partial response ([2]; 0.75 mg cohort (n = 3)): 1
- Treatment duration in patients with SD/PR, Maximum ([2]; 0.75 mg cohort (n = 3)): 690 days
- Treatment duration in patients with SD/PR, Median ([2]; 0.75 mg cohort (n = 3)): 690.0 days
- Treatment duration in patients with SD/PR, Minimum ([2]; 0.75 mg cohort (n = 3)): 690 days
- No. of patients with stable disease or partial response ([2]; 1.15 mg cohort (n = 3)): 1
- Treatment duration in patients with SD/PR, Maximum ([2]; 1.15 mg cohort (n = 3)): 84 days
- Treatment duration in patients with SD/PR, Median ([2]; 1.15 mg cohort (n = 3)): 84.0 days
- Treatment duration in patients with SD/PR, Minimum ([2]; 1.15 mg cohort (n = 3)): 84 days
- Patients with stable disease lasting ≥60 days ([2]; 10 of 27 evaluable patients): 37%
- Number of sustained partial responses ([2]; 27 evaluable patients): 1
- No. of patients with stable disease or partial response ([2]; Overall (N = 27)): 11
- Treatment duration in patients with SD/PR, Maximum ([2]; Overall (N = 27)): 690 days
- Treatment duration in patients with SD/PR, Median ([2]; Overall (N = 27)): 126.0 days
- Treatment duration in patients with SD/PR, Minimum ([2]; Overall (N = 27)): 66 days
- Treatment Duration ([2]; Patient 0001, Thymoma, 0.10 mg, stable disease): 67 days
- Treatment Duration ([2]; Patient 0002, Carcinoma of unknown origin, 0.10 mg, stable disease): 66 days
- Treatment Duration ([2]; Patient 0005, Cancer of the peritoneum, 0.10 mg, stable disease): 294 days
- Treatment Duration ([2]; Patient 0007, Colorectal carcinoma, 0.15 mg, stable disease): 173 days
- Treatment Duration ([2]; Patient 0015, Carcinoma of unknown origin, 0.35 mg, stable disease): 84 days
- Treatment Duration ([2]; Patient 0017, Colorectal carcinoma, 0.50 mg, stable disease): 126 days
- Treatment Duration ([2]; Patient 0018, Colorectal carcinoma, 0.50 mg, stable disease): 74 days
- Time on therapy of patient with sustained partial response ([2]; Patient 20, metastatic myxoid liposarcoma): 690 days
- Nadir reduction in tumor size ([2]; Patient 20, metastatic myxoid liposarcoma, June 2009): approximately 49%
- Best response (RECIST) [2, 6]: partial response
- Treatment Duration [2, 6]: 690 days
- Fluorodeoxyglucose uptake (PET/CT) ([2]; Patient 20, November 2008): no fluorodeoxyglucose uptake in the remaining tumors
- Treatment Duration ([2]; Patient 0022, Cancer of the appendix, 1.15 mg, stable disease): 84 days
- Treatment Duration ([2]; Patient 0024, Carcinoma of unknown origin, 0.50 mg, stable disease): 336 days
- Treatment Duration ([2]; Patient 2001, Leiomyosarcoma, 0.15 mg, stable disease): 178 days
- Median overall survival ([2]; in vivo): 283 days
- Median time to disease progression ([2]; in vivo): 51 days
- Median treatment duration for patients with SD or PR ([2]; in vivo): 126 days
- Potency relative to rosiglitazone (cancer cell growth): at least 50 ×
- Potency relative to troglitazone (cancer cell growth): ≥ 500 ×
- Proliferation of tumor-cell cultures [3]: inhibits proliferation
- Growth of tumor xenografts [4]: inhibits
- Tolerability of single dose [5]: well tolerated

Source: paper PMC3726261 (Cancer, 2012)
